# The M2OR odorant receptor database
# How the values were obtained:
# Conditions in all cases: stereoisomer not certain
# UniProt Q8VGZ2 = molecular target: T1, UniProt Q8VGZ2
# T1 sequence (whole entry): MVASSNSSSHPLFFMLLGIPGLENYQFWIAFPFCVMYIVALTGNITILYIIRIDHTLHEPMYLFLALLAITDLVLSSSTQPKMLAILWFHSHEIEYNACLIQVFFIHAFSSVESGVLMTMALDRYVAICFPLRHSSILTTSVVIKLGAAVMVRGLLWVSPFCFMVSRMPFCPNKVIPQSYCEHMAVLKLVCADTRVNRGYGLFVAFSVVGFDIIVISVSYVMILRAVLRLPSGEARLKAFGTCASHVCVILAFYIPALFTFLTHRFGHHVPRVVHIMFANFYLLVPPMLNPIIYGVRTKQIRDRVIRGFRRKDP
# Summary of the method: (§1)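 Values were gathered from published papers (main text and supplementary material), with extra details requested from the original authors when needed, and checked for typos and inconsistencies. Each receptor–molecule pair is called responsive (active) if the original authors judged the measured signal statistically different from baseline, and non-responsive (inactive) otherwise. Assay methods varied by source, often transient mammalian cell-line luciferase assays. Recorded details include cell line, G-protein, co-transfected protein and tags.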
# UniProt Q8VGZ7 = molecular target: T2, UniProt Q8VGZ7
# T2 sequence (whole entry): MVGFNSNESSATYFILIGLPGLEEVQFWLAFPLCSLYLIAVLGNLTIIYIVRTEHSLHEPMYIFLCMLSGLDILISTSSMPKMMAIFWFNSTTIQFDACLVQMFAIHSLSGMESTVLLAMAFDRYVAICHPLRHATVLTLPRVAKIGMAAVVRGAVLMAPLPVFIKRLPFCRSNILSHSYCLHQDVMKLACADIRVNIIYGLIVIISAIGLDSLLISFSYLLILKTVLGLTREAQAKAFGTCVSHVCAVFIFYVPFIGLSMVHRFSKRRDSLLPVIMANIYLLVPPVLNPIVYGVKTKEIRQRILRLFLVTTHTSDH
# Summary of the method: as §1
# UniProt Q8VH16 = molecular target: T3, UniProt Q8VH16
# T3 sequence (whole entry): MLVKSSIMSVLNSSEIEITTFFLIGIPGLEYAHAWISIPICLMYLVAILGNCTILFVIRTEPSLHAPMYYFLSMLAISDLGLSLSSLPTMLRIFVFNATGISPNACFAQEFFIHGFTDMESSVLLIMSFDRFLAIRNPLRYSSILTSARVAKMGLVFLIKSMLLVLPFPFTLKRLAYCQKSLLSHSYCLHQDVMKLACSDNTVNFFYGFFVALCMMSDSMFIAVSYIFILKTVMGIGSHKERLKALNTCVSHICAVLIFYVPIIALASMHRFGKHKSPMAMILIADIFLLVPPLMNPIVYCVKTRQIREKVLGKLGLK
# Summary of the method: as §1
# UniProt Q8VH20 = molecular target: T4, UniProt Q8VH20
# T4 sequence (whole entry): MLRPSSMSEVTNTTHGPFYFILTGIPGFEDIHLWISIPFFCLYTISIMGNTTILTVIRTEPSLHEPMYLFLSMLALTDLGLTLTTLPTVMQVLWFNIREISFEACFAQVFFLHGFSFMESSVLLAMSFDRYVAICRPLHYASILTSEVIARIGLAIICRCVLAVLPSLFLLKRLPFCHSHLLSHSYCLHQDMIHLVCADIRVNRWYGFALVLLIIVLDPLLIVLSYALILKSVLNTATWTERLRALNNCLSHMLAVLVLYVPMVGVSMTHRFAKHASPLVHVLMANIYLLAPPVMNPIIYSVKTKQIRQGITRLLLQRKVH
# Summary of the method: as §1
# UniProt Q8VH21 = molecular target: T5, UniProt Q8VH21
# T5 sequence (whole entry): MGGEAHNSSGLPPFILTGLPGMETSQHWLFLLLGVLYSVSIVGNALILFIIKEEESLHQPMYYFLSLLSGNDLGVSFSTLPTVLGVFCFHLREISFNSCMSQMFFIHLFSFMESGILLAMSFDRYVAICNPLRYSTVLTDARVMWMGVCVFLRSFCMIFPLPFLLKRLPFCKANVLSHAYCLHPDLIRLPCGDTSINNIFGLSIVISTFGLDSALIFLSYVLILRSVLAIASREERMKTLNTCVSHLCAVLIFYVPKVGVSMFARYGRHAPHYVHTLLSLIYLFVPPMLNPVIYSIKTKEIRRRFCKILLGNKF
# Summary of the method: as §1
# UniProt Q8VGX8 = molecular target: T6, UniProt Q8VGX8
# T6 sequence (whole entry): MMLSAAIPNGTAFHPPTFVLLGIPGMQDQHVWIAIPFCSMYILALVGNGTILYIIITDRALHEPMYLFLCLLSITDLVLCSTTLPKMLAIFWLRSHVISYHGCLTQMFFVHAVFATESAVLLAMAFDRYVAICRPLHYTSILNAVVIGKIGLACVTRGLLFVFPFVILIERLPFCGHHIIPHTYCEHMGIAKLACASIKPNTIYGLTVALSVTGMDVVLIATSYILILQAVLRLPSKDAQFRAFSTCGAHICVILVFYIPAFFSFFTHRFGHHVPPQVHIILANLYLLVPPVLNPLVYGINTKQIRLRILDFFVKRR
# Summary of the method: as §1
# UniProt Q8VH18 = molecular target: T7, UniProt Q8VH18
# T7 sequence (whole entry): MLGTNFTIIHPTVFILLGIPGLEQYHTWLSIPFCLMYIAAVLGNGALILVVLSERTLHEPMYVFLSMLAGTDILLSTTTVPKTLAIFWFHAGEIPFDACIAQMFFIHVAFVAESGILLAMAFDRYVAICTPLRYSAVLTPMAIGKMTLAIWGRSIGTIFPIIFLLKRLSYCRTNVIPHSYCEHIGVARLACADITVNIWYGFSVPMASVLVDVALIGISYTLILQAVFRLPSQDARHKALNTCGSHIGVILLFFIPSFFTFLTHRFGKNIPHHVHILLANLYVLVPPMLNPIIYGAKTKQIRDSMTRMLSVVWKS
# Summary of the method: as §1
# UniProt Q8VGY6 = molecular target: T8, UniProt Q8VGY6
# T8 sequence (whole entry): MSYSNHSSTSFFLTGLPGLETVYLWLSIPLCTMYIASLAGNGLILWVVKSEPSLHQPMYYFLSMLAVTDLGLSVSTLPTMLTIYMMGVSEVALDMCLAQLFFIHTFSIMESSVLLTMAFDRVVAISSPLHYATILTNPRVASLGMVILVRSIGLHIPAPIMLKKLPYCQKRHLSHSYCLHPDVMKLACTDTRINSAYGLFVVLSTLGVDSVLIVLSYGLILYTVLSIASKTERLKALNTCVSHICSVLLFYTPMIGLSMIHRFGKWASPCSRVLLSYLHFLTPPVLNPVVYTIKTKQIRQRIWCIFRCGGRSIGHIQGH
# Summary of the method: as §1
# UniProt Q8VH10 = molecular target: T9, UniProt Q8VH10
# T9 sequence (whole entry): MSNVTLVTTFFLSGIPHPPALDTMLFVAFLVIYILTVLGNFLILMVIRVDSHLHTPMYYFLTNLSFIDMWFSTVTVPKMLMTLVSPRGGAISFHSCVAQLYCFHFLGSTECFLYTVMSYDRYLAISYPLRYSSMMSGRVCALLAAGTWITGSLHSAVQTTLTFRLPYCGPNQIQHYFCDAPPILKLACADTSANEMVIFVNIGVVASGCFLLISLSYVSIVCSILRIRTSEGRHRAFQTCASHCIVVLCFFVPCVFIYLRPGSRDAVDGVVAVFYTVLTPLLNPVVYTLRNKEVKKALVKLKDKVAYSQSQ
# Summary of the method: as §1
# UniProt Q920P1 = molecular target: T10, UniProt Q920P1
# T10 sequence (whole entry): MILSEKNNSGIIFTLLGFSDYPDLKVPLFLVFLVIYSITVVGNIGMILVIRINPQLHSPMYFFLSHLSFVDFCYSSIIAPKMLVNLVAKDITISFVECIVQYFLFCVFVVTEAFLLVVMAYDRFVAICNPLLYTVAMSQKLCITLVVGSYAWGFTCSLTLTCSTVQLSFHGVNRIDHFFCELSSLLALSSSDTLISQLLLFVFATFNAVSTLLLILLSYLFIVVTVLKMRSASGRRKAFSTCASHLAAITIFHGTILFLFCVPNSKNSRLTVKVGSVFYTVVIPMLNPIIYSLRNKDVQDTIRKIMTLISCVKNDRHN
# Summary of the method: as §1
SMILES,odorant receptor agonist call (UniProt Q8VGZ2),odorant receptor agonist call (UniProt Q8VGZ7),odorant receptor agonist call (UniProt Q8VH16),odorant receptor agonist call (UniProt Q8VH20),odorant receptor agonist call (UniProt Q8VH21),odorant receptor agonist call (UniProt Q8VGX8),odorant receptor agonist call (UniProt Q8VH18),odorant receptor agonist call (UniProt Q8VGY6),odorant receptor agonist call (UniProt Q8VH10),odorant receptor agonist call (UniProt Q920P1)
COc1ccccc1,inactive,inactive,inactive,inactive,inactive,,,,,
O=C(O)CCCCCBr,inactive,inactive,inactive,active,inactive,active,inactive,,,
O=C([O-])CCCCCCCC(=O)[O-].[H+].[H+],inactive,inactive,inactive,inactive,inactive,inactive,inactive,,,
O=C([O-])CCCCC(=O)[O-].[H+].[H+],,,,,,inactive,inactive,,,
CCSSCC,inactive,inactive,inactive,inactive,inactive,,,,,
CCc1ccccc1O,inactive,inactive,inactive,inactive,inactive,,,,,
CCCCCCCC(=O)[O-].[H+],active,inactive,,active,,active,active,inactive,inactive,
CC1CC=CCCCCCCCCCC(=O)C1 (configuration not stated),inactive,inactive,inactive,inactive,inactive,,,,,
CCCCCCCCC=CC=O,inactive,inactive,inactive,inactive,inactive,,,,,
CCCCCO,inactive,inactive,,inactive,,inactive,inactive,inactive,inactive,
CCOC(=O)CC(C)C,inactive,inactive,inactive,inactive,inactive,,,,,
CC(C)=CCCC(C)=CCO,inactive,inactive,inactive,inactive,inactive,inactive,,inactive,inactive,inactive
CCC=CCCCCC=O,inactive,inactive,inactive,active,inactive,,,,,
c1ccccc1,inactive,inactive,inactive,inactive,inactive,inactive,,inactive,inactive,inactive
CCC(C(=O)O)c1ccccc1 (configuration not stated),inactive,inactive,,inactive,,inactive,,inactive,inactive,
OCCc1ccccc1,inactive,inactive,inactive,inactive,inactive,,,,,
C=CC(C)=CCC=C(C)CCC=C(C)C,inactive,inactive,inactive,inactive,inactive,,,,,
CCCCC=O,inactive,inactive,inactive,inactive,inactive,,inactive,,,
CCCCOC(=O)C(C)OC(=O)CCC (configuration not stated),inactive,inactive,,inactive,,inactive,,inactive,inactive,
CC1CCC(C(C)C)C(=O)C1 (configuration not stated),inactive,inactive,inactive,inactive,inactive,,,,,
O=C(O)CCCBr,,,,,,inactive,inactive,,,
CCCCCCC=CC=O,inactive,inactive,inactive,inactive,inactive,,,,,
Cc1ccc(OC(=O)C(C)C)cc1,inactive,inactive,inactive,inactive,inactive,,,,,
CC(C)CCN,inactive,inactive,inactive,inactive,inactive,,,,,
COC(OC)c1ccccc1,inactive,inactive,inactive,inactive,inactive,,,,,
COc1cc(C(=O)O)ccc1O,inactive,inactive,inactive,inactive,inactive,inactive,,active,inactive,inactive
CCCCCCCCCCCO,inactive,inactive,inactive,inactive,inactive,,,,,
C=C(C)C1CCC2(C)OC2C1 (configuration not stated),inactive,inactive,inactive,inactive,inactive,,,,,
CCCCCCCCCCOC(C)=O,inactive,inactive,inactive,inactive,inactive,,,,,
